Values joined by “and” are separate entries in the source; they are usually repeats but may differ in a detail not shown here. Identical values can stand only once. Like-named read-outs stand apart in the source and are kept apart here.

The format of data set [1] is binding, Ovine.
Data set [2] can be described thus: SHG isotherm of nonspecific binding of CTB to pure DOPC bilayer. The conditions noted are these: entire CTB concentration range examined (0.22 to 13 nM).
The conditions of data set [3]: SPR, 120–240 nM CTB, cited from earlier work. In general terms: In SPR one partner is held on a chip, and binding of the other changes the refractive index at the surface.
For data set [4] the following is noted: fluorescence; 1 mol % GM1; Hill–Waud model; cited from earlier work.
Data set [5] can be described thus: SHCS of PnA binding to 5 mol % GM1-doped DOPC lipid bilayer. Set-up: species or system Ovine. The conditions noted are these: for equilibrium binding affinity Ka: eq 2.
Data set [6] can be described thus: SHCS of nonspecific binding of PnA to pure DOPC bilayer. The conditions noted are these: 0.43, 3 and 12 μM PnA, pure DOPC bilayer without GM1. The method in brief: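 Data were recorded after steady-state equilibrium on each laser pulse (20 Hz, 50 ms step). For each protein concentration, 20 sets of 5000 points each (1.4 h) were taken. Each set's FFT was multiplied by its complex conjugate, the sets were averaged, and the result was inverse-transformed to give the autocorrelation. Time-zero points were normalized to matching specific-binding data (5 mol % GM1 in DOPC).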

Data set [7] has as its system N-acetylgalactose receptors on Chinese hamster ovarian (CHO) cells. Particulars: lectin iodination, PnA 10–60 μM, at least 1 h incubation; cited from earlier work.
The conditions of data set [8]: cited from earlier work.
Setting [9] is: [PnA] 0.43 μM, 5 mol % GM1, SHCS.
[10] abbreviates: [PnA] 3.0 μM, 5 mol % GM1, SHCS.
Where [11] appears, read: [PnA] 12.2 μM, 5 mol % GM1, SHCS.

Consider CTB, for which, in data set [1], the koff was 3.6 ± 0.5 ×10^–5 s^–1 and 3.2 ± 0.4 ×10^–5 s^–1 and 2.5 ± 0.2 ×10^–5 s^–1. Also, in data set [2], the nonspecific binding result is reported as “negligible nonspecific binding”. The kon in data set [3] (5 mol % GM1-doped lipid bilayer) is 1.27 × 10^6 M^–1·s^–1. Further, in data set [3] (steady-state equilibrium), the Kd (commonly the concentration at which binding is half-saturated) is 0.00461 nM. Further, in data set [4], the Ka entry is recorded as “(3.2 ± 0.7) × 10^9 M ^–1”, the Kd is 0.31 nM and the “n (Hill coefficient)” value is 1.9.

B1: PnA: Peanut (Arachis hypogaea) agglutinin, tetrameric lectin that binds specifically to terminal D-galactosyl groups; from Sigma-Aldrich (protein, UniProt P02872 24-273, looked up)
Galactose-binding lectin: AETVSFNFNSFSEGNPAINFQGDVTVLSNGNIQLTNLNKVNSVGRVLYAMPVRIWSSATGNVASFLTSFSFEMKDIKDYDPADGIIFFIAPEDTQIPAGSIGGGTLGVSDTKGAGHFVGVEFDTYSNSEYNDPPTDHVGIDVNSVDSVKTVPWNSVSGAVVKVTVIYDSSTKTLSVAVTNDNGDITTIAQVVDLKAKLPERVKFGFSASGSLGGRQIHLIRSWSFTSTLITTTRRSIDNNEKKIMNMASA
Consider B1, for which the adsorption rate result in data set [5] (0.43 μM PnA, 5 mol % GM1, SHCS) is recorded as “(3.7 ± 0.3) × 10^6 M^–1·s^–1”; in data set [5] (3 μM PnA, 5 mol % GM1, SHCS), “(3.9 ± 0.3) × 10^5 M^–1·s^–1”; in data set [5] (12 μM PnA, 5 mol % GM1, SHCS), “(1.1 ± 0.1) × 10^5 M^–1·s^–1”; in data set [5] (60 μM PnA, 5 mol % GM1, SHCS) it was “(3.1 ± 0.3) × 10^4 M^–1·s^–1”. The desorption rate entry in data set [5] (0.43 μM PnA, 5 mol % GM1, SHCS) is reported as “(1.0 ± 0.2) × 10^–3 s^–1”; in data set [5] (3 μM PnA, 5 mol % GM1, SHCS) it was “(2.2 ± 0.2) × 10^–3 s^–1”; in data set [5] (12 μM PnA, 5 mol % GM1, SHCS) it was “(2.7 ± 0.2) × 10^–3 s^–1”; in data set [5] (60 μM PnA, 5 mol % GM1, SHCS), “(3.7 ± 0.5) × 10^–3 s^–1”. The “equilibrium binding affinity Ka” value is given as “(3.7 ± 0.8) × 10^9 M^–1” in data set [5] (0.43 μM PnA, SHCS); “(1.7 ± 0.2) × 10^8 M^–1” in data set [5] (3 μM PnA, SHCS); “(4.1 ± 0.5) × 10^7 M^–1” in data set [5] (12 μM PnA, SHCS). Further, the Ka result in data set [5] (60 μM PnA, 5 mol % GM1, SHCS) is reported as “(8.4 ± 1.4) × 10^6 M^–1”; in data set [5] ([PnA] 0.43 μM, calculated by eq 2), 37 ± 8 ×10^8 M^–1; in data set [5] ([PnA] 3.0 μM, calculated by eq 2), 1.7 ± 0.2 ×10^8 M^–1; in data set [5] ([PnA] 12.2 μM, calculated by eq 2), 0.41 ± 0.05 ×10^8 M^–1; in data set [7] it was “(4.5 ± 1) × 10^6 M^–1”. In addition, the koff is on record as 1.0 ± 0.2 ×10^–3 s^–1 in data set [5] (setting [9]), 2.2 ± 0.2 ×10^–3 s^–1 in data set [5] (setting [10]) and 2.7 ± 0.2 ×10^–3 s^–1 in data set [5] (setting [11]). The kon is listed as 37 ± 3 ×10^5 M^–1·s^–1 in data set [5] (setting [9]), 3.9 ± 0.3 ×10^5 M^–1·s^–1 in data set [5] (setting [10]) and 1.1 ± 0.1 ×10^5 M^–1·s^–1 in data set [5] (setting [11]). The nonspecific binding result in data set [6] is on record as “negligible nonspecific binding”. Besides, the pI in data set [8] is recorded as roughly 6.

Source of the values: article PMC4238591 (Analytical Chemistry, 2014).
